# Shown are actives, neighbours in structure and some others; about 2.1% of the full set was active somewhere.
# zVAD death inh: blocks zVAD induced death of L929 cells | viability rescue, % at 10 µM | AID 1377 | L929 zVAD necroptosis rescue, ATP luminescence, 24 h; with zVAD 60 µM | hit rate 0.38% among 220,000;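 active = activation, scaled between plate controls, above about 75%, limit read from the data; inactive = activation under that limit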;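 also: 0% = zVAD with DMSO and 100% = DMSO alone without zVAD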
# TNF death inh: inhibitors of TNF-alpha induced necroptosis in Jurkat FADD-/- cells. hit rate 0.068% among 220,000. Jurkat FADD-/- TNF necroptosis rescue, ATP luminescence, 24 h; 0 = TNF only, 100 = no-TNF cells. activation (protection from cell death), % at 10 µM;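 active = activation, meaning protection from cell death, of at least 50% relative to plate controls; inactive = activation below 50%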;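 also: necroptosis triggered by 40 ng/mL TNF-alpha added together with compound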
# STAT3 act: increases IL-6 driven STAT3 reporter signal. U3A cells, IL-6 STAT3-luciferase reporter, luminescence; 100% = signal with IL-6 EC80 alone. activation (% of control), % at 5.6 µM. hit rate 0.91% among 190,000;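 active = activation above the screen-wide mean of compound activation plus 3 SD, cut at about 130% in these data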;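 also: 0% = background luminescence of wells with medium and substrate only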
#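 Test system: human U3A cells carrying STAT3-luciferase construct; control set: IL-6-only wells as 100% reference; timing: compound pre-incubation 1 h before IL-6, then 6 h stimulation at 37 °C; also added: IL-6 stimulus at 33 ng/mL final; evaluation: % activation versus median of IL-6-stimulated wells; detection: reporter luminescence signal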
# STAT3 inh-1: STAT3 signaling inhibition | U3A cells, IL-6 STAT3-luciferase reporter, luminescence; host cell line lacks STAT1 | inhibition, % at 5.5 µM | hit rate 0.89% among 190,000 | AID 862;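 active = inhibition above the mean inhibition across all screened compounds plus 3 SD, cut at about 44% in these data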;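 also: 0% = DMSO only wells and 100% = 100 µM nifuroxazide control wells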
# STAT1 inh: STAT1 signaling inhibition | NIH 3T3 STAT1-luciferase reporter, IFN-gamma, luminescence | inhibition, % at 5.5 µM | hit rate 0.35% among 200,000;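 active = inhibition above a set limit, the mean inhibition across all tested compounds plus 3 SD, cut at about 34% in these data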;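 also: 0% = IFN-gamma with DMSO and 100% = IFN-gamma with 300 µM nifuroxazide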
# STAT3 inh-2: confirmation of STAT3 signaling inhibitors | shares compounds with STAT3 inh-1 | inhibition, % at 5.7 µM | U3A cells, IL-6 STAT3 luciferase reporter, luminescence; cell line lacks STAT1 | hit rate 45% among 1,200 | AID 1265;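 active = inhibition above the hit cutoff computed for the primary STAT3 screen, cut at about 44% in these data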;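 also: 0% = IL-6 plus DMSO and 100% = IL-6 plus nifuroxazide control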
# NFkB inh STAT3ct: inhibits NF-kappaB, counter-screen to STAT3 inhibitors; shares compounds with STAT3 inh-1; HEK293T NF-kB luciferase reporter, TNF-alpha induced; AID 1308; inhibition, % at 5.7 µM; hit rate 36% among 1,200;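 active = inhibition above the mean of solvent-only control wells plus 3 SD, cutoff set per campaign, cut at about 13% in these data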;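 also: 0% = TNF-alpha with DMSO and 100% = TNF-alpha with MG high control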
# STAT1 inh 2: STAT1 inhibition in STAT3 inhibitor counter-screen. shares compounds with STAT3 inh-1. NIH 3T3 STAT1-luciferase reporter, IFN-gamma induced, luminescence. inhibition, % at 5.7 µM. hit rate 27% among 1,200. AID 1317;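 active = inhibition above the mean plus 3 SD of solvent-only control wells, limit set per screening run, cut at about 16% in these data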;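 also: 0% = DMSO with IFN-gamma and 100% = nifuroxazide control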
# Active calls of the source: *; x = no result given.
SMILES,zVAD death inh,TNF death inh,STAT3 act,STAT3 inh-1,STAT1 inh,STAT3 inh-2,NFkB inh STAT3ct,STAT1 inh 2
CCOC(=O)C1CCN(c2nnc(N3CCCC3=O)s2)CC1,3,2,104,0,-19,x,x,x
COCC(=O)n1nc(-c2ccccc2)nc1NCc1ccc(F)cc1,10,3,105,-2,-6,x,x,x
Cc1cc(C(=O)Nc2nc3c(s2)CCCC3)cs1,1,0,60,52*,-37,21,-41,-137
C[C@@H]1Cc2c(O)c(O)cc(O)c2C(=O)O1,2,-1,x,x,x,x,x,x
CCOc1cc(-c2nn3cnnc3s2)cc(OCC)c1OCC,-1,0,98,4,-2,x,x,x
Cc1csc2ncnc(NCCc3ccccn3)c12,0,-7,40,72*,35*,75*,25*,24*
N#CCCn1cc(C(=O)Nc2ccc(C(=O)O)cc2)c(-c2cc3ccccc3o2)n1,2,0,96,10,-1,x,x,x
CSc1nc2cc(S(=O)(=O)N3CCCCC3)ccc2s1,0,4,x,x,x,x,x,x
O=C(c1cc(COc2ccc3ncccc3c2)on1)N1CCC(O)CC1,1,-2,83,23,12,x,x,x
Cc1cc(OCC(=O)Nc2ccncc2)cc(C)c1Br,0,-6,45,68*,1,66*,-7,-14
Cc1cc(=O)n(CC(C)C)c(O)c1C#N,0,-1,107,-4,1,x,x,x
O=S(=O)(c1ccc(N2CCCC2)cc1)C(F)(F)F,1,-4,66,44*,7,10,-8,-9
COc1cccc(N(C(=O)CCl)C(C(=O)NCCc2ccccc2)c2cccs2)c1 (centres undefined),0,-13,47,63*,18,95*,22*,25*
CCOCC(=O)Nc1ccc2c(c1)OCCO2,0,1,108,-8,-16,x,x,x
COc1ccc(NC(=O)C2=Cc3ccccc3OC2)cc1,0,-1,54,58*,20,24,-32,-109
Cc1ccc2c(C)c(C(=O)Nc3nnc(C)s3)oc2c1,15,1,100,6,-9,x,x,x
Brc1ccc(-c2nc(-c3ccccn3)no2)o1,0,-8,41,75*,36*,33,-4,-48
Oc1ccc(Nc2nc(NCC3CCCO3)c3ccccc3n2)cc1 (centres undefined),2,0,89,21,3,x,x,x
O=C(Nc1ccn(Cc2ccccc2F)n1)c1ccc(COc2ccccc2Cl)cc1,0,-13,64,46*,-3,46*,7,5
COc1ccc(/C=C/c2nc3ccccc3n2C)cc1,-1,-11,10,102*,94*,x,x,x
Nc1ccccc1Nc1cc(-c2ccccc2)nn1-c1ccccc1,0,1,99,4,-10,x,x,x
COc1cc(CCc2ccc3c(c2)OCO3)oc(=O)c1,1,-1,x,x,x,x,x,x
COc1ccc(NS(=O)(=O)c2ccc(NC(=O)c3ccc(CN4CCOCC4)cc3)cc2)cc1,3,-10,39,73*,20,66*,16*,14
Cc1ccc(C(=O)N2CCN(c3ccc(Cl)cc3)CC2)cc1,0,-2,101,0,-2,x,x,x
NC(=S)n1[nH]c(-c2ccc([N+](=O)[O-])cc2)c(N=Nc2ccc(Cl)cc2)c1=O,-2,-4,51,61*,27,54*,14*,37*
COc1ccccc1C(=O)Nc1nc(-c2ccc(S(=O)(=O)N3CCOCC3)cc2)cs1,1,-9,37,76*,25,74*,20*,20*

# Screening data deposited in PubChem BioAssay by several laboratories.
